A1 apoptosis 2: A1 inhibitors via caspase activation, primary screen, cell-based, luminescence, HTS, two replicates; MEF A1-2A-BIM cells, caspase-Glo luminescence, 3 h; percent of clofoctol response, DMSO zero; caspase activation, % (concentration not given with the values); 24,000 tested, under 10 active; in the data active = caspase activation above about 5.9%
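Material: mouse embryonic fibroblasts co-expressing A1 and BIM (A1-2A-BIM), primed for A1 dependence / Quantity: 2500 cells/well / Buffer or medium: RPMI-1640 growth medium with 10% FBS / Doses: 50 nL compound per well, pinned / Schedule: 3 h compound exposure at 37 °C / Signal: Caspase-Glo luminescence (DEVD substrate) / Measure: Caspase-3/7 activation, seen as rise in luminescence signal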
INS-1E rescue: protection of INS-1E cells from cytokine death, primary screen, ATP luminescence, single point; 0.1% of 20,000 active; INS-1E cytokine-induced death, 48 h; normalised: neutral wells 0, positive control 100; AID 488910, 2010; protection from cytokine-induced ATP loss, % at 10 µM;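 active = mean replicate protection from cytokine-induced ATP loss at least 50% and at least 75% of replicates each reaching 50%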
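Material: INS-1E rat cells; Quantity: 8000 cells/well; Buffer or medium: phenol-red-free RPMI with 5% fetal bovine serum; Probe or stimulus: cytokine cocktail of IFN-γ, TNF-α and IL-1β; Compound dosing: single test concentration per compound, delivered by pin transfer; Incubation: 48 h co-treatment, 10 min post-lysis read; Signal: CellTiter-Glo luminescence.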
T cruzi intra: inhibitors of intracellular Trypanosoma cruzi, primary screen, cell-based, plate reader, single point, set 2; intracellular Trypanosoma cruzi in host cells; activity score (inhibition), % at 5.01 µM; 4.9% of 22,000 active; in the data active = activity score above about 55%;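 also: parasites and compound incubated about four days before reading; 0% = median of neutral control wells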
* = called active by the depositor; / = no result given. Many of the other results were omitted from the sample, so hits are more common in it than they were.

SMILES | A1 apoptosis 2 | INS-1E rescue | T cruzi intra
Cc1noc(C)c1S(=O)(=O)Nc1ccc2c(c1)CC(=O)N([C@@H](C)CO)C[C@@H](C)[C@@H](CN(C)Cc1ccc(C(=O)Nc3ccccc3N)cc1)O2 | / | -5 | 71*
C[C@@H]1CN([C@H](C)CO)C(=O)c2cc(NC(=O)Nc3ccc(C(F)(F)F)cc3)ccc2O[C@@H]1CN(C)S(=O)(=O)c1ccccc1 | 1 | -1 | 11
COc1ccc(C#Cc2ccc3c(c2)[C@]2(C(=O)N3)[C@H](C(=O)NC[C@H](O)c3ccccc3)[C@H]3C(=O)O[C@H](c4ccccc4)[C@H](c4ccccc4)N3[C@@H]2c2ccc(OCCO)cc2)cc1 | 1 | / | /
C[C@H]1CN([C@@H](C)CO)C(=O)Cc2cc(NS(=O)(=O)c3ccccc3)ccc2O[C@H]1CN(C)Cc1ccc(C(F)(F)F)cc1 | / | -1 | 48
C[C@@H]1CN([C@@H](C)CO)C(=O)c2cccc(NC(=O)C3CC3)c2O[C@@H]1CN(C)Cc1ccc(C(=O)Nc2ccccc2N)cc1 | / | 59* | 26
CC(C)(C)OC(=O)NC1(/C=N/NC(=O)CCCCCC(=O)NO)CCCC1 | 0 | / | /
O=C(N1CCOCC1)[C@@]1(CCS(=O)(=O)c2ccccc2)COC(c2ccc(OCCCO)cc2)=N1 | 0 | / | /
O=C(N/N=C/c1ccc(Br)cc1)c1ccccn1 | -11 | -12 | -27
COc1ccc(CN(C)C[C@@H]2Oc3ccc(NS(=O)(=O)c4ccc(C)cc4)cc3CC(=O)N([C@@H](C)CO)C[C@@H]2C)cc1 | 0 | -1 | 46
C[C@H](CO)N1C[C@H](C)[C@H](CN(C)C)Oc2ncc(-c3ccccc3)cc2C1=O | -1 | / | 63*
C[C@@H]1CN([C@H](C)CO)C(=O)c2cccc(NC(=O)Nc3ccccc3)c2O[C@H]1CN(C)C(=O)Nc1ccc(C(F)(F)F)cc1 | 0 | 3 | 0
COc1ccc(S(=O)(=O)Nc2ccc3c(c2)CC(=O)N([C@H](C)CO)C[C@@H](C)[C@@H](CN(C)Cc2ccccc2)O3)cc1 | 0 | -6 | 63*
C[C@@H]1CN([C@@H](C)CO)C(=O)c2cccc(NC(=O)Nc3ccc(C(F)(F)F)cc3)c2O[C@H]1CN(C)S(=O)(=O)c1ccc(Cl)cc1 | 0 | -17 | 80*
COc1ccc(CN(C)C[C@H]2Oc3ccc(NS(=O)(=O)c4ccc(OC)cc4)cc3CC(=O)N([C@H](C)CO)C[C@@H]2C)cc1 | -1 | / | /
Cc1ccc(F)cc1S(=O)(=O)N[C@@H]1CCN(Cc2ccc(C(F)(F)F)cc2)C1 | 0 | / | /
C[C@@H]1CN([C@@H](C)CO)C(=O)Cc2cc(NC(=O)Nc3ccc4c(c3)OCO4)ccc2O[C@@H]1CN(C)Cc1ccc(C(F)(F)F)cc1 | / | -8 | 68*
C[C@@H]1CN([C@H](C)CO)C(=O)c2cccc(NC(=O)c3nc4ccccc4s3)c2O[C@H]1CN(C)C(=O)Nc1ccc(F)cc1 | 0 | 6 | -21
C[C@@H]1CN([C@H](C)CO)C(=O)Cc2cc(NC(=O)Nc3ccc4c(c3)OCO4)ccc2O[C@H]1CN(C)Cc1ccc(-c2ccccc2)cc1 | / | -35 | 72*
O=C(O)CCCCCC(=O)N/N=C/c1cc(Br)cs1 | 1 | 8 | -12
COc1ccc(S(=O)(=O)Nc2ccc3c(c2)C(=O)N([C@@H](C)CO)C[C@@H](C)[C@H](CN(C)C(=O)NC2CCCCC2)O3)cc1 | / | -14 | -9
C[C@H](CO)N1C[C@H](C)[C@H](CN(C)S(=O)(=O)c2ccc(Cl)cc2)Oc2ccc(NS(=O)(=O)c3ccc(F)cc3)cc2CC1=O | / | -6 | 22
C[C@@H]1CN([C@H](C)CO)C(=O)c2cccc(NC(=O)NC3CCCCC3)c2O[C@@H]1CN(C)Cc1ccc(C(F)(F)F)cc1 | / | -27 | 23
COc1ccc(CN(C)C[C@H]2Oc3ccc(NC(=O)CCN4CCOCC4)cc3C(=O)N([C@H](C)CO)C[C@H]2C)cc1 | / | 12 | -27
COc1ccc(S(=O)(=O)Nc2ccc3c(c2)CC(=O)N([C@@H](C)CO)C[C@H](C)[C@@H](CN(C)Cc2ccc(C(F)(F)F)cc2)O3)cc1 | 0 | -13 | 83*
Cc1noc(C)c1S(=O)(=O)Nc1ccc2c(c1)C(=O)N([C@@H](C)CO)C[C@H](C)[C@@H](CN(C)Cc1ccc(C(=O)Nc3ccccc3N)cc1)O2 | -1 | -14 | 43
C[C@H](CO)N1C[C@H](C)[C@H](CN(C)Cc2ccc(Oc3ccccc3)cc2)Oc2c(NC(=O)Nc3cccc4ccccc34)cccc2C1=O | 0 | -59 | 66*

Source: PubChem BioAssay (Broad Institute)
